According to ChEMBL document CHEMBL4196128 (ACS Med Chem Lett, 2018):

Assays:
HT-29 = test: Antiproliferative activity against human HT-29 cells harboring BRAF V600E/D mutant measured after 4 days; type: functional, cell-based; details: HT-29, 96 h
Cytochrome P450 3A4 [1] = biological target: T1, Cytochrome P450 3A4 (Homo sapiens, UniProt P08684); test: Inhibition of CYP3A4 (unknown origin) co-incubated with substrate; type: ADME
Cytochrome P450 3A4 [2] = biological target: T1, Cytochrome P450 3A4; test: Inhibition of CYP3A4 (unknown origin) preincubated followed by substrate addition; type: ADME
hERG (KCNH2) [3] = biological target: T2, hERG (KCNH2) (Homo sapiens, UniProt Q12809); test: Inhibition of human ERG at 1.5 mg/ml by binding assay relative to control; design: dose or concentration left out as unconfirmed
T2 sequence (Q12809 whole entry): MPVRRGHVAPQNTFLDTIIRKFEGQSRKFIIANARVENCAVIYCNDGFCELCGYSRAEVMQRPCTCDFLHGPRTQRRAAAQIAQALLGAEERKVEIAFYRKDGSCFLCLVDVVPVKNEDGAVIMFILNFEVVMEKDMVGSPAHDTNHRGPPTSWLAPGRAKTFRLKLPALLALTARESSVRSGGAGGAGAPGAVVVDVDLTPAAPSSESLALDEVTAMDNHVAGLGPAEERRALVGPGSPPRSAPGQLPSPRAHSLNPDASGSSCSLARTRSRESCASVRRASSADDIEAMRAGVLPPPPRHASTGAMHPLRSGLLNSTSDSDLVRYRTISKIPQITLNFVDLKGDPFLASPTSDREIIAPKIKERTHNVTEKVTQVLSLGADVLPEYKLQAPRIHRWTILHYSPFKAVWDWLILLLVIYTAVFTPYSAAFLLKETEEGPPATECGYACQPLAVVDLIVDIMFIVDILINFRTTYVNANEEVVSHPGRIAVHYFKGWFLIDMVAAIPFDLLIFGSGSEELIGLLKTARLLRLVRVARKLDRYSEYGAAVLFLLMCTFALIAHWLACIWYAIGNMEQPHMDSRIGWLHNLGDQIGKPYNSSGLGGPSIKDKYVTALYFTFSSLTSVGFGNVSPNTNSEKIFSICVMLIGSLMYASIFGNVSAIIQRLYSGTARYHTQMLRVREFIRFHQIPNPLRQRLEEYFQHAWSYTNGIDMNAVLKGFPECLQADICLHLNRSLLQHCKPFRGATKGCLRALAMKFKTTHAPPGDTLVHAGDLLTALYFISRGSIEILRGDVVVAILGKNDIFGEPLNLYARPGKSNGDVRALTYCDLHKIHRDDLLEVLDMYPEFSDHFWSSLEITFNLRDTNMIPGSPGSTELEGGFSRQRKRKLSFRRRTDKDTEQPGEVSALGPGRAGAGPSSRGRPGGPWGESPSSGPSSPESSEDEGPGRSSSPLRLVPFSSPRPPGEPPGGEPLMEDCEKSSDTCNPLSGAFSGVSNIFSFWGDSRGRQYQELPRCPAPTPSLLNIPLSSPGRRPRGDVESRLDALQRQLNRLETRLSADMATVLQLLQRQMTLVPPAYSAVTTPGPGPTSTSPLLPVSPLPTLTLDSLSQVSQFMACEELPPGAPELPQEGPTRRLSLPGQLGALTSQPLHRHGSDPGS

hERG (KCNH2) [4] = biological target: T2, hERG (KCNH2); test: Inhibition of human ERG at 1 uM by IonWork assay relative to control
hERG (KCNH2) [5] = biological target: T2, hERG (KCNH2); test: Inhibition of human ERG at 10 uM by IonWork assay relative to control
A2058 = test: Antiproliferative activity against human A2058 cells harboring BRAF V600E/D mutant measured after 4 days; type: functional, cell-based; details: A2058, 96 h
Cytochrome P450 2C8 = biological target: T3, Cytochrome P450 2C8 (Homo sapiens, UniProt P10632); test: Inhibition of CYP2C8 (unknown origin) preincubated followed by substrate addition; type: ADME
T3 sequence (P10632 whole entry): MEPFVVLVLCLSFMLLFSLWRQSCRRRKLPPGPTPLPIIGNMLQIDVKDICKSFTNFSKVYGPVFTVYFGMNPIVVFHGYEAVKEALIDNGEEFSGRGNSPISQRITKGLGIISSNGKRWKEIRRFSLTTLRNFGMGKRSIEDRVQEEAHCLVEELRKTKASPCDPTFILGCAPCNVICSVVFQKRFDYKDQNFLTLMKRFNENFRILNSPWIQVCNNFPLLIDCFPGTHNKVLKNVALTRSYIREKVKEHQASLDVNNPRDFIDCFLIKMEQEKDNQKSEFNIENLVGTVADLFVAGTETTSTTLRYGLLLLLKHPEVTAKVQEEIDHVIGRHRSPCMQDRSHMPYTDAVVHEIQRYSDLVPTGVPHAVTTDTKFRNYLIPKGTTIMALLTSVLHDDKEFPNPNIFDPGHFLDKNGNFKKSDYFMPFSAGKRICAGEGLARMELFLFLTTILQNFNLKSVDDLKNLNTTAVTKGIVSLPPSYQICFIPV

Cytochrome P450 2C9 [6] = biological target: T4, Cytochrome P450 2C9 (Homo sapiens, UniProt P11712); test: Inhibition of CYP2C9 (unknown origin) co-incubated with substrate; type: ADME
T4 sequence (P11712 whole entry): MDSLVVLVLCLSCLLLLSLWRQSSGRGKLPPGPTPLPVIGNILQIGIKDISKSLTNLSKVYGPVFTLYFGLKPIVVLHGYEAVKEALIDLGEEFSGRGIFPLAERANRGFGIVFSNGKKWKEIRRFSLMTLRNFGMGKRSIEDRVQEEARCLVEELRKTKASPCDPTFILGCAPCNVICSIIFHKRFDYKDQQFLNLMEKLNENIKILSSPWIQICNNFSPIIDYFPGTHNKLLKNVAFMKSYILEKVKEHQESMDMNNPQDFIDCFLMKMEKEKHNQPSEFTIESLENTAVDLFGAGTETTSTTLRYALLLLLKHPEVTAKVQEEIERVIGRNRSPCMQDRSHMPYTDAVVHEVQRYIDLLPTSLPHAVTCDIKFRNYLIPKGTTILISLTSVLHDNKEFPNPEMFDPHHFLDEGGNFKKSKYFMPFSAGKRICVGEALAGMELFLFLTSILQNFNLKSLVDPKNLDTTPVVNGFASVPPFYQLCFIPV

Cytochrome P450 2C9 [7] = biological target: T4, Cytochrome P450 2C9; test: Inhibition of CYP2C9 (unknown origin) preincubated followed by substrate addition; type: ADME
Caspase (Homo sapiens) = Caspase (Homo sapiens) (UniProt P49662+P55211+P42574+P51878+P55212+P55210+Q14790+P29466+P42575+Q92851+P31944+Q6UXS9); test: Activation of caspase (unknown origin); type: protein assay
hERG (KCNH2) [8] = biological target: T2, hERG (KCNH2); test: Inhibition of human ERG at 600 nM by voltage clamp method relative to control
[9] = Apparent permeability across apical to basolateral side in human Caco2 cells; type: ADME, cell-based; details: Caco-2, read-out: permeability
[10] = Apparent permeability across basolateral to apical side in human Caco2 cells; type: ADME, cell-based; details: Caco-2, read-out: permeability
[11] = Protein binding in Sprague-Dawley rat plasma at 10 uM; type: ADME, cell-free; details: read-out: PPB
[12] = Protein binding in dog plasma at 10 uM; type: ADME, cell-free, Canis lupus familiaris; details: read-out: PPB
[13] = Protein binding in mouse plasma at 10 uM; type: ADME, cell-free; details: read-out: PPB
[14] = Protein binding in human plasma at 10 uM; type: ADME, cell-free; details: read-out: PPB
[15] = biological target: T5, Mitogen-activated protein kinase; ERK1/ERK2 (Homo sapiens) (UniProt P27361+P28482); test: Inhibition of ERK1/2 in human A2058 cells assessed as reduction in RSK phosphorylation after 24 hrs by Western blot analysis; type: cell-based
T5 sequence (P27361 whole entry, looked up): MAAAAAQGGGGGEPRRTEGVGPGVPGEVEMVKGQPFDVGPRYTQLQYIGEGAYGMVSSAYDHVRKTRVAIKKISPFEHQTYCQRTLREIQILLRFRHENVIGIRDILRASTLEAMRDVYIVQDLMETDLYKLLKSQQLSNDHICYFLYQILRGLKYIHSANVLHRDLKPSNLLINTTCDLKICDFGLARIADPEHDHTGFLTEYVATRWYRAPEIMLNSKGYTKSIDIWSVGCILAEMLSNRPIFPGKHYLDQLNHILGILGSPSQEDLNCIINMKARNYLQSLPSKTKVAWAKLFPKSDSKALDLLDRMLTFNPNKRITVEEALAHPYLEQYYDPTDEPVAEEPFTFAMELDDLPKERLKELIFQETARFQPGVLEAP
T5 sequence (P28482 whole entry, looked up): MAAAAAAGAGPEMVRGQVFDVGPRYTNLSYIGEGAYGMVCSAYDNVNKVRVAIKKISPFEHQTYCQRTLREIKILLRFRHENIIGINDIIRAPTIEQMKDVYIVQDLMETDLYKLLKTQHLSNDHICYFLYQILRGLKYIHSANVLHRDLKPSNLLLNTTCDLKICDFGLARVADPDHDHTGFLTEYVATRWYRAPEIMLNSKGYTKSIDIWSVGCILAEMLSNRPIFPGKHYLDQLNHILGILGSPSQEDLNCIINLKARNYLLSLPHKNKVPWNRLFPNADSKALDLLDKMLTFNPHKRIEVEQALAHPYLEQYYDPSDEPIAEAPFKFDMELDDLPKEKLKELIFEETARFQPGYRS
Method in brief: (§1)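 A2058 melanoma cells were treated across a compound dose range. pERK1/2 and pRSK levels were detected by Western blot analysis.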

[16] = biological target: T5, Mitogen-activated protein kinase; ERK1/ERK2 (Homo sapiens); test: Inhibition of ERK1/2 phosphorylation in human A2058 cells at 30 nM after 24 hrs by Western blot analysis relative to control; type: cell-based; method in brief: as §1
Cytochrome P450 2C19 = Cytochrome P450 2C19 (Homo sapiens, UniProt P33261); test: Inhibition of CYP2C19 (unknown origin) preincubated followed by substrate addition; type: ADME
Cytochrome P450 2C19, sequence (P33261 whole entry): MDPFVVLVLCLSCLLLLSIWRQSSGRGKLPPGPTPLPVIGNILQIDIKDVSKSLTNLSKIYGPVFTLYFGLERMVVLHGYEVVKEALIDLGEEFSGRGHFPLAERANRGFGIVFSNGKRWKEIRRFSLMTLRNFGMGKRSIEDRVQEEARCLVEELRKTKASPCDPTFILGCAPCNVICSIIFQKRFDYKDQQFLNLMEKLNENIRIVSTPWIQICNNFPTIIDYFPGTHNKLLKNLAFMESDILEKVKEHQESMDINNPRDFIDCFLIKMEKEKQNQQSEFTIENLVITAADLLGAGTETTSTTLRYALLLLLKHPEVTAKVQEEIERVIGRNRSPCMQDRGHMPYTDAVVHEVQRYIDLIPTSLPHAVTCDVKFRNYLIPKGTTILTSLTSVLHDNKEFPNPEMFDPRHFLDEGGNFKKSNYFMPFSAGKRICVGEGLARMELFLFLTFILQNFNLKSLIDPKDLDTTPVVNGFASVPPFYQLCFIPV

Cytochrome P450 2D6 = Cytochrome P450 2D6 (Homo sapiens, UniProt P10635); test: Inhibition of CYP2D6 (unknown origin) preincubated followed by substrate addition; type: ADME
Cytochrome P450 2D6, sequence (P10635 whole entry): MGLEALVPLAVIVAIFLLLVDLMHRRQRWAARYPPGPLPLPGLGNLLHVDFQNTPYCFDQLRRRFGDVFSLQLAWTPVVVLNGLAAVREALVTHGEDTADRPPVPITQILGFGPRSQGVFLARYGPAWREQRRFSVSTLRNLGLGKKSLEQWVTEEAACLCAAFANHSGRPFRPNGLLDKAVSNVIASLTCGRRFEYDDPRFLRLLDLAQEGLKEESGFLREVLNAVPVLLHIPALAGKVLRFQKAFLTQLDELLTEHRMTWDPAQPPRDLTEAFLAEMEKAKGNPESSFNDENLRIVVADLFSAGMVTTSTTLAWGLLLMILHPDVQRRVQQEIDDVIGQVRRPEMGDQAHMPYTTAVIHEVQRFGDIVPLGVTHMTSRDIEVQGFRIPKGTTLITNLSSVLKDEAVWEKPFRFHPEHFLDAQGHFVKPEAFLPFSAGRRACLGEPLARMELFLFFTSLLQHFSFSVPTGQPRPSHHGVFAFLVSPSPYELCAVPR

Cavia porcellus = test: Cardiotoxicity in telemetered guinea pig assessed as changes in QRS interval at 30 to 100 mg/kg; type: toxicity, organism-based; details: in vivo
Method in brief: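 Telemetered guinea pigs were exposed at 30 and 100 mg/kg. Electrocardiographic PR, QRS and QT/QTc intervals were monitored for changes related to the test article, and exposure was referenced to total Cmax.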

[17] = Mean residence time in CD1 mouse at 10 mg/kg, iv; type: ADME, organism-based; details: in vivo
Method in brief: (§2)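 Intravenous dosing in male CD1 mice (10 mg/kg, n = 30), Sprague–Dawley rats (3 mg/kg, n = 3), beagle dogs (3 mg/kg, n = 3) and cynomolgus monkeys (1 mg/kg, n = 3). Vehicle was aqueous 20% hydroxypropyl-β-cyclodextrin. Mean residence time and steady-state volume of distribution were taken from plasma concentration–time profiles as mean parameters.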

[18] = Half life in Sprague-Dawley rat at 3 mg/kg, iv; type: ADME, organism-based; details: in vivo
Method in brief: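 The compound was given intravenously as an aqueous solution in 20% hydroxypropyl-β-cyclodextrin. Animals were male CD1 mice (10 mg/kg, n = 30), Sprague–Dawley rats (3 mg/kg, n = 3), beagle dogs (3 mg/kg, n = 3) and cynomolgus monkeys (1 mg/kg, n = 3). Plasma concentration–time data gave mean AUC(0–∞), half-life, mean residence time, clearance and Vd,ss.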

[19] = Mean residence time in Sprague-Dawley rat at 3 mg/kg, iv; type: ADME, organism-based; details: in vivo; method in brief: as §2
[20] = Mean residence time in Beagle dog at 3 mg/kg, iv; type: ADME, organism-based, Canis lupus familiaris; details: in vivo; method in brief: as §2
[21] = Volume of distribution at steady state in Beagle dog at 3 mg/kg, iv; type: ADME, organism-based, Canis lupus familiaris; details: in vivo, read-out: Vdss; method in brief: as §2
[22] = Tmax in Sprague-Dawley rat at 10 mg/kg, po; type: ADME, organism-based; details: in vivo
Method in brief: (§3)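 Oral dosing in male CD1 mice (30 mg/kg, n = 27), Sprague–Dawley rats (10 mg/kg, n = 3), beagle dogs (30 mg/kg, n = 3) and cynomolgus monkeys (10 mg/kg, n = 3). Mean Tmax was read from plasma concentration–time data. Bioavailability was derived from oral AUC(0–∞) compared with intravenous AUC.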

[23] = Oral bioavailability in Sprague-Dawley rat at 10 mg/kg; type: ADME, organism-based; details: in vivo; method in brief: as §3
[24] = Tmax in Beagle dog at 30 mg/kg, po; type: ADME, organism-based, Canis lupus familiaris; details: in vivo; method in brief: as §3
[25] = Oral bioavailability in Beagle dog at 30 mg/kg; type: ADME, organism-based, Canis lupus familiaris; details: in vivo; method in brief: as §3
[26] = Tmax in monkey at 10 mg/kg, po; details: cynomolgus monkey, in vivo
[27] = Oral bioavailability in monkey at 10 mg/kg; details: cynomolgus monkey, in vivo
[28] = Mean residence time in monkey at 1 mg/kg, iv; details: cynomolgus monkey, in vivo
[29] = Volume of distribution at steady state in monkey at 1 mg/kg, iv; details: cynomolgus monkey, in vivo, read-out: Vdss

T1 sequence (P08684 whole entry): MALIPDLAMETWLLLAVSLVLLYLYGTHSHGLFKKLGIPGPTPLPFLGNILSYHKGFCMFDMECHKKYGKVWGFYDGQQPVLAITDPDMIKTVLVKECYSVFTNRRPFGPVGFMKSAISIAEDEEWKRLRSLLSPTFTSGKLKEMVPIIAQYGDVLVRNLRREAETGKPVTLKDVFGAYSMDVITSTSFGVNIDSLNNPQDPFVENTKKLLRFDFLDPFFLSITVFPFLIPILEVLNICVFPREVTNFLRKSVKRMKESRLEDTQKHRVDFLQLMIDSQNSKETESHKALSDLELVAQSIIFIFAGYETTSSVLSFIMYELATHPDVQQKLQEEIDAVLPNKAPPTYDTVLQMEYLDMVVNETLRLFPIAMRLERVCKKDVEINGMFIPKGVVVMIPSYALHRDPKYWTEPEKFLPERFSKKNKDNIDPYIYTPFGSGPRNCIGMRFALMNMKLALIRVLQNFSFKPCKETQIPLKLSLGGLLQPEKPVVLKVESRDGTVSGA

CS[C@@]1(C(=O)Nc2ccc3[nH]nc(-c4ccc(OC(C)C)nc4)c3c2)CCN(CC(=O)N2CC=C(c3ccc(-c4ncn(C)n4)cc3)CC2)C1 [MK-8353]
IC50 (HT-29): 51 nM
IC50 (Cytochrome P450 3A4 [1]): > 5000 nM
IC50 (Cytochrome P450 3A4 [2]): 1700 nM
inhibition (hERG (KCNH2) [3]): -3.5%
inhibition at 1 µM (hERG (KCNH2) [4]): -1.7%
inhibition at 10 µM (hERG (KCNH2) [5]): -0.2%
IC50 (A2058): 371 nM
IC50 (Cytochrome P450 2C8): 3500 nM
IC50 (Cytochrome P450 2C9 [6]): > 5000 nM
IC50 (Cytochrome P450 2C9 [7]): > 5000 nM
Activity (Caspase (Homo sapiens)): 185 nM
inhibition at 0.6 µM (hERG (KCNH2) [8]): 16%
Papp A→B [9]: 13.4 ×10⁻⁶ cm/s
Papp B→A [10]: 40 ×10⁻⁶ cm/s
fraction unbound at 10 µM [11]: < 0.01
fraction unbound at 10 µM [12]: < 0.01
fraction unbound at 10 µM [13]: < 0.01
fraction unbound at 10 µM [14]: < 0.01
inhibition [15]: Dose-dependent effect
inhibition [16]: 100%
inhibition (INH) (Cytochrome P450 2C19): Not Active
inhibition (INH) (Cytochrome P450 2D6): Not Active
Activity (Cavia porcellus): Non-Toxic
MRT [17]: 1.5 h
half-life [18]: 1.6 h
MRT [19]: 2.3 h
MRT [20]: 4 h
Vd [21]: 0.9 L/kg
Tmax [22]: 1.7 h
bioavailability [23]: 50%
Tmax [24]: 4 h
bioavailability [25]: 23%
Tmax [26]: 1.4 h
bioavailability [27]: 2%
MRT [28]: 1.9 h
Vd [29]: 2 L/kg
